Measurements from ChEMBL document CHEMBL1154794, “Asterolaurins A-F, xenicane diterpenoids from the Taiwanese soft coral Asterospicularia laurae” (J Nat Prod, 2009).

How the values were obtained:
[1] = Antiinflammatory activity in human neutrophils assessed as inhibition of fMLP/cytochalasin B-induced elastase release at 10 ug/ml after 5 mins; assay type: functional; conditions: Neutrophil
Outline: (§1)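 Neutrophils (6 × 10^5/mL) given MeO-Suc-Ala-Ala-Pro-Val-p-nitroanilide (100 µM) as substrate, equilibrated 2 min at 37 °C, then exposed to compound for 5 min. Stimulated with FMLP (100 nM)/CB (0.5 µg/mL). Absorbance at 405 nm followed continuously. Initial rate of elastase release expressed as percentage of the FMLP/CB-activated DMSO control. Genistein served as positive control.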

[2] = Antiinflammatory activity in human neutrophils assessed as inhibition of fMLP/cytochalasin B-induced superoxide anion generation at 10 ug/ml after 5 mins by spectrophotometry; assay type: functional; conditions: Neutrophil
Outline: (§2)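 Neutrophils isolated by dextran sedimentation and Ficoll centrifugation. Cells supplemented with ferricytochrome c (0.5 mg/mL) and Ca2+ (1 mM), equilibrated 2 min at 37 °C, then given compound for 5 min. CB (1 µg/mL) added 3 min before FMLP (100 nM) activation for 10 min. Superoxide dismutase-inhibitable ferricytochrome c reduction followed continuously at 550 nm with stirring.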

[3] = system: HepG2; assay: Cytotoxicity against human HepG2 cells by MTT assay; assay type: functional, cell-based
Outline: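 Human liver carcinoma HepG2 cells, viability read by MTT assay. Camptothecin served as positive control.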

[4] = Antiinflammatory activity in human neutrophils assessed as inhibition of fMLP/cytochalasin B-induced elastase release after 5 mins; assay type: functional, cell-based; conditions: Neutrophil; outline: as §1
[5] = Antiinflammatory activity in human neutrophils assessed as inhibition of fMLP/cytochalasin B-induced superoxide anion generation after 5 mins by spectrophotometry; assay type: functional, cell-based; conditions: Neutrophil; outline: as §2

SMILES | inhibition at 10 µg/mL [1] [%] | inhibition at 10 µg/mL [2] [%] | IC50 [3] [µM] | IC50 [4] [µM] | IC50 [5] [µM]
C=C1C[C@@H](OC(C)=O)/C=C(\C)CC[C@@H]2/C(=C\[C@H](O)C=C(C)C)C(=O)OC[C@@H]12 | 13 | 9 | > 40 |  | 
C=C1C[C@@H](O)[C@@H](O)C(=C)CC[C@@H]2C([C@@H](OC(C)=O)[C@H](C=C(C)C)OC(C)=O)=CO[C@H](OC(C)=O)[C@@H]12 [ASTEROLAURIN C] | 39 | 22 | > 40 |  | 
C=C1C[C@@H](OC(C)=O)/C=C(\COC(C)=O)CC[C@@H]2/C(=C\[C@H](O)C=C(C)C)C(=O)OC[C@@H]12 [ASTEROLAURIN E] | 36 | 24 | > 40 |  | 
C=C1C[C@@H](O)[C@@H](O)/C(C)=C\C[C@@H]2C([C@@H](OC(C)=O)[C@H](C=C(C)C)OC(C)=O)=CO[C@H](OC(C)=O)[C@@H]12 [ASTEROLAURIN B] | 30 | 31 | > 40 |  | 
C=C1C[C@@H](O)[C@@H]2O[C@@]2(C)CC[C@@H]2C([C@@H](OC(C)=O)[C@H](C=C(C)C)OC(C)=O)=CO[C@H](OC(C)=O)[C@@H]12 [ASTEROLAURIN A] |  |  | 8.9 | 40 | 
O=c1c(-c2ccc(O)cc2)coc2cc(O)cc(O)c12 [GENISTEIN] | 52 | 65 |  |  | 
C=C1C[C@@H](OC(C)=O)/C=C(\C)CC[C@@H]2/C(=C\C=C\C(C)(C)O)CO[C@H](O)[C@@H]12 [ASTEROLAURIN D] | 68 | 56 | > 40 | 18.7 | 23.6
